# Sampled rows, rich in hits. Any-hit rate of the full collection: about 2.6%.
# Wnt bcat act: Wnt/beta-catenin pathway activators, primary screen, cell-based, plate reader, single point; 1.2% of 300,000 active; activation, % at 9.35 µM; Wnt/beta-catenin reporter cell assay, activator; in the data active means activation above about 30%, passing the limit was not always enough; inconclusive means no clear call, values can overlap the other calls;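 further: 0% = neutral control wells and 100% = positive control wells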
# esBAF inh: Bmi1 luciferase reporter increase in mESCs, primary screen, esBAF inhibitor project, mouse ES cells, Bmi1 luciferase knock-in, single point; 24 h; 100% = twice the neutral-well signal; reporter increase, % at 12.5 µM; 2% of 350,000 active; in the data active means activation above about 40%; inconclusive means no clear call, values can overlap the other calls;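 further: 0% = median of the plate's neutral control wells and 100% = double that signal; a rise in the Bmi1 reporter signal indicates esBAF inhibition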
# MITF act: activators of MITF-driven TRPM1 promoter reporter, primary screen, cell-based, SK-MEL-5, luciferase, single point | SK-MEL-5 TRPM1-promoter luciferase, 24 h; % of positive control, neutral wells = 0 | activation, % at 12.5 µM | 0.75% of 300,000 active | AID 588334, 2011;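 active means mean activation of at least 80% with every replicate also reaching 80%; inconclusive means mean reaches 80% but some replicate falls short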;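 further: 0% = neutral control wells and 100% = parthenolide positive control wells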
# Xi reactivation: activators of inactive X chromosome reactivation, primary screen, imaging, XiGFP fibroblasts, GFP high-content imaging, set 2. XiGFP mouse fibroblasts, % GFP-positive cells imaging, 3 d; cells co-treated with 5-aza-dC sensitizer; scaled so ellipticine positive control = 100%. activation, % at 7.58 µM. 0.055% of 360,000 active;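 active means mean normalized replicate activation at least 10% and every replicate at or above 10%; inconclusive means only one of the two criteria met; inactive means mean below 10% and not all replicates reach 10%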;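 further: 0% = median of on-plate neutral control wells and 100% = ellipticine 6 µM median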
#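 System: SV40-immortalized XiGFP fibroblast cells, line 68-5-11 / Incubation: 3-day compound exposure, then 15 min fixation at room temperature / Compound: single concentration per compound, delivered by pin transfer / Buffer or medium: DMEM plus 5-aza-dC sensitizer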
# Vif imaging: HIV Vif self-association inhibitors, primary screen, imaging, HEK293T, single point | HEK293T cells, Vif self-association by quenched fluorescence, 24 h | inhibition, % at 7.49 µM | 0.35% of 340,000 active | AID 602346, 2012; in the data active means inhibition above about 50%, passing the limit was not always enough; inconclusive means no clear call, values can overlap the other calls; inactive means below about 31%
# An asterisk follows results filed as active; ? = inconclusive; . = not tested or not shown.
SMILES,Wnt bcat act,esBAF inh,MITF act,Xi reactivation,Vif imaging
CCn1c(C)cc(C(=O)CSc2nnnn2C2CCCC2)c1C,2.7,-11.2,105.1*,0.0,1.4
O=C(Nc1cccc(Cl)c1)N1CCN(Cc2ccccc2)CC1,6.7,73.7*,?,0.2,16.6
C[C@H](CO)N1C[C@H](C)[C@@H](CN(C)Cc2ccc(C(=O)O)cc2)OCCCC[C@H](C)Oc2ccc(NC(=O)CCCN(C)C)cc2C1=O,.,.,.,-0.1,.
O=C(Nc1ncccc1O)c1ccc2c(c1)OCO2,53.9*,3.4,43.4,0.5,-7.1
CC(=O)N(C)C[C@@H]1Oc2ccc(NS(C)(=O)=O)cc2CC(=O)N(C)C[C@@H]1C,.,.,.,0.3,.
CCCCCc1ccc(-c2cn(CC3CCCCC3)nn2)cc1,-2.3,-1.6,18.3,0.1,8.2
COc1cc(OC)cc(C(=O)Nc2nc3ccccc3[nH]2)c1,.,.,71.5,.,-1.3
COc1cc(/C=C/c2nc3ccccc3c(=O)[nH]2)ccc1O,3.3,10.7,.,0.4,.
Cc1cccc2sc(NC(=O)c3ccc(OCC4CCCO4)cc3)nc12 (centres undefined),9.4,58.5*,15.9,-0.1,-7.4
CCCOc1ccc(N/C=C/C(=O)c2ccc(OC)c(OC)c2)cc1,1.3,2.9,14.4,0.0,-0.4
CC(C)(C)C(=O)Nc1nc2c(s1)CN(Cc1ccccc1)CC2,-2.4,.,72.1,0.0,6.9
CC(C)(C)C(=O)O/N=C(\N)COc1cccc(Cl)c1,10.8,81.1*,54.8,0.1,-0.5
Cc1ccc2c(c1)COc1c3ccc(C(=O)NCC4CC4)cc3nn1-2,17.7,93.7*,77.7,0.0,.
O=C(C1CCCC1)N1CC[C@@H]2[C@H](CO)Nc3ccc(C4=CCCCC4)cc3[C@@H]21,.,.,.,0.0,.
COc1cccc(C(=O)Nc2nnc(-c3ccccc3)s2)c1OC,45.3*,36.0,56.2,0.0,-4.0
CC(C)c1ccc(NC(=O)N2CCOCC2)cc1,3.4,44.8*,.,-0.1,-4.4
COC(=O)C[C@@H]1CC[C@H]2[C@H](COc3ccc(NC(=O)c4cccc(F)c4)cc3C(=O)N2C)O1,.,3.0,.,0.1,.
C(=N\Nc1nc2ccccc2[nH]1)/C1CCCCC1,-1.6,.,22.0,0.0,3.2
O=C(CNC(=O)c1ccccc1)OCC(=O)N1N=C(c2ccc(Cl)cc2)CC1c1ccco1 (centres undefined),40.8*,.,4.2,0.3,6.4
CC(C)C#Cc1ccc2c(c1)O[C@H](CN(C)Cc1cncnc1)[C@H](C)CN([C@@H](C)CO)S2(=O)=O,.,-2.9,.,-0.7,.
COc1ccccc1CC(=O)O/N=C(\N)c1ccccn1,-2.0,.,32.3,0.5,-8.0
Cc1ccc(NC(=O)CCc2c(C)nn(-c3ccc(N4CCCCC4)nn3)c2C)cc1C,19.7,1.0,51.4,0.1,20.5
CC(=O)Nc1ccc(NC(=S)NC(=O)c2oc3ccccc3c2C)cc1,.,.,10.4,0.4,1.4
COc1ccc2c3c(n(C)c2c1)[C@H](CO)N(C(C)=O)CC31CCN(C(=O)Nc2ccc(F)cc2)CC1,.,.,.,0.2,.
OC(c1ccc(F)cc1)c1nc(/C=C/c2ccccc2)cs1 (centres undefined),?,50.0*,.,0.1,-1.3
SMILES,Wnt bcat act,esBAF inh,MITF act,Xi reactivation,Vif imaging
CC(=O)Oc1ccc(Oc2ccc(-c3noc(C)n3)cc2)cc1,48.1*,20.4,.,.,11.9
Cc1nn(-c2ccccc2)c(/N=C/c2ccc(O)cc2)c1-c1ccccc1,.,?,83.4*,0.0,-15.9
CCOc1cc(C2NC(=O)NC(C)=C2C(C)=O)cc(Cl)c1OCC(=O)O (centres undefined),.,-3.3,2.2,.,-9.5
O=[N+]([O-])c1ccccc1C=NN1CCCCCC1,7.7,46.7*,19.3,-0.1,16.0
O=C(Nc1ccccc1N1CCOCC1)c1ccc2c(c1)OCO2,-1.9,.,-8.7,0.4,-2.8
COc1ncccc1-c1nnn(-c2ccc(Cl)c(Cl)c2)n1,39.1*,87.7*,102.2*,0.0,6.2
C#CCNC(=O)c1cccn1-c1ncc(C(F)(F)F)cc1Cl,1.2,.,5.8,0.1,17.9
CCOc1ccc(C2C=C(c3ccccc3)Nc3nnnn32)cc1 (centres undefined),43.3*,51.3*,.,.,-21.2
COc1cccc(NC(=O)COC(=O)c2sccc2C)c1,6.8,50.5*,108.3*,0.2,15.5
Cn1cccc1C(=O)C(=O)Nc1cccc(Cl)c1Cl,.,63.2*,57.7,.,-3.7
O=[N+]([O-])c1cc(-n2cnnn2)ccc1N1CCC(Cc2ccccc2)CC1,.,-9.3,-6.8,.,78.2*
Cc1noc(C)c1S(=O)(=O)Nc1cccc2c1O[C@@H](CN(C)C(=O)NC(C)C)[C@@H](C)CN([C@@H](C)CO)C2=O,.,-1.3,.,0.0,.
S=c1[nH]nc(CNc2ccc(Cl)cc2)n1Cc1ccccc1,-2.4,.,-3.6,0.0,-0.9
O=C(Nc1ccc(N2CCCC2)c(Cl)c1)c1ccccc1F,5.4,?,.,-0.1,.

# Assay outcomes from PubChem BioAssay.
